The values below come from PubChem BioAssay.

Each structure is given as a SMILES string. The source made the active and inactive calls.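 How the source made its calls, unless noted: active means GFP response above 150% of the DMSO level; inconclusive means fewer than 70 events counted for a yeast strain; inactive means the rest.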

Assay [1] can be described thus: RPL19A-GFP modulators, yeast TOR pathway, confirmation, cell-based, S. cerevisiae, flow cytometry, cherry picks, mother/daughter gates (AID 2270;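 active means GFP response below 50% of the DMSO control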). The note with it: S. cerevisiae RPL19A-GFP strain, 3 h, at 10 µM, stronger effect = lower value, 100 = same GFP as DMSO wells.
Assay [2] in a line: LAP4-GFP expression modulators in yeast, confirmation, cell-based, cherry picks, flow cytometry, mother/daughter gates (AID 2271;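 active means GFP response above 150% of the DMSO control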;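 further: ratio of sample to DMSO plate mean so 100% equals DMSO level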). The note with it: S. cerevisiae LAP4-GFP strain, 3 h, at 10 µM, stronger effect = higher value, 100 means same as DMSO control. Summed up:
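System – GFP-fusion yeast strain · Amount – 0.2 OD600 cells · Buffer or medium – SC growth medium · Dosing – single test-compound dose, 10 µM final · Schedule – 3 h treatment at 30 °C with rotation · Detection – GFP by flow cytometry · Read-out – per-gate (all, mother, daughter) GFP response vs DMSO · Benchmarks – positive rapamycin (400 ng/mL), negative DMSO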

A short description of assay [3]: modulators of MEP2-GFP levels in yeast, confirmation, S. cerevisiae, flow cytometry GFP, cherry picks (AID 2272;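 active means GFP response above 150% of the DMSO control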;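 further: ratio of well signal to plate DMSO mean so 100% equals DMSO level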). As to conditions: S. cerevisiae MEP2-GFP strain, 3 h, at 10 µM, stronger effect = higher value.
Assay [4] can be described thus: AGP1-GFP expression modulators, hit retest, confirmation, cell-based, flow cytometry, S. cerevisiae, cherry picks (AID 2273).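 Further: median GFP channel fluorescence over the whole cell population gate.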 The note with it: S. cerevisiae AGP1-GFP strain, 3 h, at 10 µM.
The nature of assay [5]: modulators of CIT2-GFP expression in yeast, confirmation, S. cerevisiae, GFP fusion, cherry picks, mother/daughter gates (AID 2274). The note with it: S. cerevisiae CIT2-GFP strain, flow cytometry, 3 h, at 10 µM, stronger effect = higher value.
Setting [6] is: measured here: daughter cell gate.
Where [7] appears, read: measured here: mother cell gate.
Setting [8] is: measured here: daughter cell gate response.
The mark [9] stands for this setting: measured here: mother cell gate response.

For `O=C(COC(=O)c1n[nH]c2ccccc12)c1cccc(Br)c1`, the GFP response vs DMSO is 96.5% (inactive) in assay [1], 95.6% in assay [1] (setting [6]), 94.8% in assay [1] (setting [7]) and 101% (inactive) in assay [3]. In addition, the GFP response relative to DMSO was 101% (inactive) in assay [2], 101% in assay [2] (setting [8]) and 99.5% in assay [2] (setting [9]). Also, the GFP response, % of DMSO in assay [4] is 102% (inactive); in assay [5], 100% (inactive); in assay [5] (setting [6]), 95.8%; in assay [5] (setting [7]), 100%.
For `Cc1ccc(N2CC(C(=O)OCc3nnc(-c4ccccc4)o3)CC2=O)cc1` (stereo not drawn), the GFP response vs DMSO in assay [1] is 100% (inactive); in assay [1] (setting [6]) it was 102%; in assay [1] (setting [7]), 101%; in assay [3], 106% (inactive). Also, the GFP response relative to DMSO in assay [2] is 102% (inactive); in assay [2] (setting [8]), 104%; in assay [2] (setting [9]) it was 101%. In addition, the GFP response, % of DMSO in assay [4] was 96.2% (inactive); in assay [5] it was 104% (inactive); in assay [5] (setting [6]), 104%; in assay [5] (setting [7]) it was 103%.
Turning to `O=C(CCc1nc(-c2ccccc2)no1)Nc1cc(C(F)(F)F)ccc1Cl`, the GFP response vs DMSO in assay [1] was 105% (inactive); in assay [1] (setting [6]), 105%; in assay [1] (setting [7]) it was 103%; in assay [3], 105% (inactive). The values for the GFP response relative to DMSO in assay [2], in assay [2] (setting [8]) and in assay [2] (setting [9]) were 91.9% (inactive), 91% and 92%, respectively. In addition, the GFP response, % of DMSO in assay [4] was 102% (inactive); in assay [5], 112% (inactive); in assay [5] (setting [6]), 108%; in assay [5] (setting [7]) it was 110%.
In the case of `CCOC(=O)c1ccc(NC(=O)CCc2nc(-c3ccc(C)cc3)no2)cc1`, the GFP response vs DMSO is 101% (inactive) in assay [1], 102% in assay [1] (setting [6]), 100% in assay [1] (setting [7]) and 107% (inactive) in assay [3]. The results for the GFP response relative to DMSO in assay [2], in assay [2] (setting [8]) and in assay [2] (setting [9]) were 98.2% (inactive), 99.1% and 98.4%, respectively. The GFP response, % of DMSO in assay [4] is 100% (inactive); in assay [5], 91.5% (inactive); in assay [5] (setting [6]) it was 90.2%; in assay [5] (setting [7]), 93.2%.
On to `Cc1cc(N)n2ncc(-c3ccccc3)c2n1`, for which the GFP response vs DMSO in assay [1] is 95.6% (inactive); in assay [1] (setting [6]), 95.1%; in assay [1] (setting [7]), 94%; in assay [3], 105% (inactive). The GFP response relative to DMSO was 106% (inactive) in assay [2], 102% in assay [2] (setting [8]) and 106% in assay [2] (setting [9]). For the same molecule, the GFP response, % of DMSO in assay [4] was 89.4% (inactive); in assay [5], 101% (inactive); in assay [5] (setting [6]), 101%; in assay [5] (setting [7]), 98.5%.
`Nc1cc(N)nc(SCC(=O)N2CCc3ccccc32)n1`: the GFP response vs DMSO in assay [1] is 100% (inactive); in assay [1] (setting [6]), 101%; in assay [1] (setting [7]), 99.7%; in assay [3] it was 105% (inactive). Further, the GFP response relative to DMSO in assay [2] is 97.9% (inactive); in assay [2] (setting [8]) it was 97.6%; in assay [2] (setting [9]) it was 96.1%. The GFP response, % of DMSO in assay [4] is 98.5% (inactive); in assay [5], 101% (inactive); in assay [5] (setting [6]), 101%; in assay [5] (setting [7]), 101%.
On to `CCC(Sc1nc(=O)cc(N)n1-c1ccccc1)C(=O)Nc1cc(C)on1` (stereo not drawn), for which the GFP response vs DMSO is 98.2% (inactive) in assay [1], 98.8% in assay [1] (setting [6]), 95.3% in assay [1] (setting [7]) and 108% (inactive) in assay [3]. The GFP response relative to DMSO in assay [2] was 105% (inactive); in assay [2] (setting [8]) it was 105%; in assay [2] (setting [9]) it was 96.5%. Moreover, the GFP response, % of DMSO in assay [4] was 102% (inactive); in assay [5] it was 109% (inactive); in assay [5] (setting [6]), 111%; in assay [5] (setting [7]) it was 104%.
As for `CCCc1[nH]nc2c1C(c1cccc(OC(=O)c3ccco3)c1)C(C#N)=C(N)O2` (stereo not drawn), the GFP response vs DMSO in assay [1] was 98.5% (inactive); in assay [1] (setting [6]), 96.7%; in assay [1] (setting [7]), 96.7%; in assay [3], 99.3% (inactive). Also, the GFP response relative to DMSO was 97.7% (inactive) in assay [2], 96% in assay [2] (setting [8]) and 98.4% in assay [2] (setting [9]). Further, the GFP response, % of DMSO is 106% (inactive) in assay [4], 104% (inactive) in assay [5], 103% in assay [5] (setting [6]) and 104% in assay [5] (setting [7]).
For the molecule `O=C(O)c1cccc(S(=O)(=O)N2Cc3ccccc3C2)c1`, the GFP response vs DMSO in assay [1] was 96.9% (inactive); in assay [1] (setting [6]) it was 97.3%; in assay [1] (setting [7]), 95.9%; in assay [3] it was 101% (inactive). Further, the GFP response relative to DMSO in assay [2] was 106% (inactive); in assay [2] (setting [8]), 101%; in assay [2] (setting [9]), 108%. Besides, the GFP response, % of DMSO in assay [4] was 104% (inactive); in assay [5] it was 100% (inactive); in assay [5] (setting [6]), 99.3%; in assay [5] (setting [7]), 100%.
On to `CC(=O)Oc1ccc(N2C(=O)C3C4C=CC(CO)(O4)C3C2=O)cc1` (stereo not drawn), for which the GFP response vs DMSO in assay [1] was 103% (inactive); in assay [1] (setting [6]), 104%; in assay [1] (setting [7]) it was 97.8%; in assay [3] it was 107% (inactive). The GFP response relative to DMSO was 120% (inactive) in assay [2], 120% in assay [2] (setting [8]) and 120% in assay [2] (setting [9]). Also, the GFP response, % of DMSO in assay [4] is 101% (inactive); in assay [5], 109% (inactive); in assay [5] (setting [6]) it was 112%; in assay [5] (setting [7]), 104%.
Take `COC(=O)c1ccc(/C=N\NC(=O)c2ccc(C)cc2Cl)cc1`: the GFP response vs DMSO in assay [1] is 98.6% (inactive); in assay [1] (setting [6]), 98.9%; in assay [1] (setting [7]) it was 96.7%; in assay [3], 102% (inactive). The GFP response relative to DMSO in assay [2] was 95.4% (inactive); in assay [2] (setting [8]) it was 94.4%; in assay [2] (setting [9]) it was 95.1%. Besides, the GFP response, % of DMSO was 96.4% (inactive) in assay [4], 103% (inactive) in assay [5], 105% in assay [5] (setting [6]) and 99.7% in assay [5] (setting [7]).
As to `Cc1cc(NC(=O)c2cncc(Br)c2)ccc1NC(=O)c1cc2ccccc2o1`, the GFP response vs DMSO in assay [1] was 102% (inactive); in assay [1] (setting [6]), 100%; in assay [1] (setting [7]), 104%; in assay [3], 109% (inactive). In addition, the GFP response relative to DMSO is 90.2% (inactive) in assay [2], 87.9% in assay [2] (setting [8]) and 95.2% in assay [2] (setting [9]). Further, the GFP response, % of DMSO in assay [4] is 95% (inactive); in assay [5] it was 99.1% (inactive); in assay [5] (setting [6]), 98.1%; in assay [5] (setting [7]), 97.7%.
Turning to `O=C1C=CC(=O)N1N(c1ccccc1)c1ccccc1`, the GFP response vs DMSO was 96.2% (inactive) in assay [1], 90.7% in assay [1] (setting [6]), 87.1% in assay [1] (setting [7]) and 127% (inactive) in assay [3]. Further, the GFP response relative to DMSO in assay [2] was 209% (active); in assay [2] (setting [8]) it was 148%; in assay [2] (setting [9]), 208%. Moreover, the GFP response, % of DMSO was 114% (inactive) in assay [4], 95.9% (inactive) in assay [5], 88.9% in assay [5] (setting [6]) and 79.8% in assay [5] (setting [7]).
